The values that follow come from publication PMC6694902 (Journal of Taibah University Medical Sciences, 2017).

Values joined by “and” are separate entries in the source; they are usually repeats but may differ in a detail not shown here. Equal entries are not always repeated.

The subject of assay [1] is Klebsiella pneumoniae (MTCC 109). The note with it: reported earlier by the authors ref 6; cited from earlier work.
Assay [2] relates to Escherichia coli (res). In words: Agar well diffusion, zone of inhibition. Format: cell-based. The note with it: mean ± S.D., n = 6; resistant to norfloxacin, ofloxacin, ampicillin, cefixime, nitrofurantoin. The procedure, abridged: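 Clinical isolate from a faecal sample (Bhubaneswar hospital). Nutrient agar plates were seeded with a 1.5 × 10^6 CFU/mL suspension matched to McFarland 0.5. Test compound was loaded into the agar wells from a DMF stock (1 mg/mL). Plates were incubated at 37 °C for 18–24 h and the inhibition zone was read. Amoxicillin and ampicillin were the reference antibiotics.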

Assay [3] has as its system Klebsiella pneumoniae (MTCC 109). Kind of assay: Agar well diffusion, zone of inhibition. Format: cell-based. The following applies: mean ± S.D., n = 6. The procedure, abridged:
(§1)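 Agar well diffusion on nutrient agar. K. pneumoniae MTCC 109 came from IMTECH; S. aureus (res) was an Utkal University isolate. Plates were seeded with 1.5 × 10^6 CFU/mL suspensions (McFarland 0.5). Test compounds were dissolved in DMF (1 mg/mL stock) and placed in wells, with amoxicillin and ampicillin as references. Plates were kept at 37 °C for 18–24 h, then zones were read.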

The subject of assay [4] is Staphylococcus aureus (res). Kind of assay: Agar well diffusion, zone of inhibition. Format: cell-based. The note with it: mean ± S.D., n = 6; resistant to norfloxacin, ofloxacin, ampicillin, cefotaxime. The procedure, abridged: as §1
Assay [5] relates to Candida albicans (MTCC 3017). Kind of assay: Agar well diffusion, zone of inhibition. Format: cell-based. The note with it: mean ± S.D., n = 6. Put shortly:
(§2)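 Agar well diffusion on Sabouraud dextrose agar. C. albicans MTCC 3017 came from IMTECH; C. neoformans was an Utkal University strain. Plates were seeded with 1.5 × 10^6 CFU/mL suspensions (McFarland 0.5). Test compounds were dissolved in DMF (1 mg/mL stock) and loaded into wells, with fluconazole as reference. Incubation was 37 °C for 18–24 h, and zones were measured.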

Assay [6] deals with Cryptococcus neoformans. Kind of assay: Agar well diffusion, zone of inhibition. Format: cell-based. The note with it: mean ± S.D., n = 6. Put shortly:
as §2

The test system of assay [7] is Escherichia coli (res). Kind of assay: Minimum inhibitory concentration. The note with it: 31.25–500 µg/mL tested, 37 °C, 18–24 h. Format: cell-based. The procedure, abridged:
(§3)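 MIC was determined in nutrient agar wells seeded with bacteria (McFarland 0.5, 1.5 × 10^6 CFU/mL). E. coli (res) and S. aureus (res) were clinical isolates; K. pneumoniae was MTCC 109. DMF stocks at 1 mg/mL were diluted two-fold to five levels (31.25–500 µg/mL) in wells, with amoxicillin and ampicillin as references. Plates were incubated at 37 °C for 18–24 h.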

Assay [8] has as its system Klebsiella pneumoniae (MTCC 109). In words: Minimum inhibitory concentration. Format: cell-based. The following applies: 31.25–500 µg/mL tested, 37 °C, 18–24 h. The procedure, abridged:
as §3

For assay [9], the system named is Staphylococcus aureus (res). Kind of assay: Minimum inhibitory concentration. Format: cell-based. The note with it: 31.25–500 µg/mL tested, 37 °C, 18–24 h. Put shortly: as §3
Assay [10] has as its system Candida albicans (MTCC 3017). In words: Minimum inhibitory concentration. Format: cell-based. The following applies: 31.25–500 µg/mL tested, 37 °C, 18–24 h. Put shortly:
(§4)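 MIC was determined in agar wells on Sabouraud dextrose agar seeded with the fungal strain (McFarland 0.5, 1.5 × 10^6 CFU/mL). DMF stocks at 1 mg/mL were diluted two-fold to five levels (31.25–500 µg/mL) and loaded into wells, with fluconazole as reference. After 18–24 h at 37 °C, the lowest inhibitory concentration was taken as the MIC.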

The test system of assay [11] is Cryptococcus neoformans. Kind of assay: Minimum inhibitory concentration. Format: cell-based. The following applies: 31.25–500 µg/mL tested, 37 °C, 18–24 h. Put shortly:
as §4

A short description of assay [12]: DPPH radical scavenging assay. Format: biochemical. The note with it: mean ± S.D., n = 3; for IC50 (DPPH radical scavenging): graphically determined. The procedure, abridged:
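DPPH scavenging, a modified method, was read as absorbance at 517 nm for test compounds at several concentrations. BHT served as standard, and DPPH in methanol served as control. Percent inhibition was calculated from control and sample absorbances, and IC50 was obtained graphically. Data were analysed by one-way ANOVA with Dunnett's post hoc test.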

For `COc1ccc(/N=C/c2cc(/N=N/c3cccc([N+](=O)[O-])c3)ccc2[O][Co][O]c2ccc(/N=N/c3cccc([N+](=O)[O-])c3)cc2/C=N/c2ccc(OC)cc2)cc1` [5a(Co Lig2), bis[2-{(E)-(4-methoxyphenylimino)methyl}-4-{(E)-(3-nitrophenyl)diazenylphenoxy}cobalt]], the “antibacterial activity against K. pneumoniae” value in assay [1] is listed as “significant antibacterial activity”.

As for `Cc1cc(N=Nc2ccc([O][Co][O]c3ccc(N=Nc4ccc(Br)c(C)c4)cc3C=Nc3nc(-c4ccc(Cl)cc4)cs3)c(C=Nc3nc(-c4ccc(Cl)cc4)cs3)c2)ccc1Br` [Compound 6d, Bis[4-{(4-bromo-3-methylphenyl)diazenyl}-2-{(4-(4-chlorophenyl)thiazol-2-ylimino)methyl}phenoxy]cobalt], the “zone of inhibition, E. coli (res)” value with Escherichia coli (res) [2] was 15.5 ± 3.21 mm and 15.5 ± 3.21^∗ mm. Further, the “zone of inhibition, K. pneumoniae” value in [3] was 16.17 ± 2.99 mm and 16.17 ± 2.99^∗ mm. For the same molecule, in assay [4], the “zone of inhibition, S. aureus (res)” value was 16.83 ± 2.71 mm and 16.83 ± 2.71^∗ mm. Besides, in [5], the “zone of inhibition, C. albicans” value amounted to 12.67 ± 2.34 mm. In the assay with Cryptococcus neoformans [6], the “zone of inhibition, C. neoformans” value was 12.17 ± 2.71 mm. The “Minimum inhibitory concentration (MIC), E. coli (res)” value in the assay on Escherichia coli (res) [7] is 31.25 µg/mL. Further, in assay [8], the “Minimum inhibitory concentration (MIC), K. pneumoniae” value turned out to be 31.25 µg/mL. The “Minimum inhibitory concentration (MIC), S. aureus (res)” value in assay [9] amounted to 31.25 µg/mL. The “Minimum inhibitory concentration (MIC), C. albicans” value in assay [10] was determined as 250 µg/mL. For the same molecule, the “Minimum inhibitory concentration (MIC), C. neoformans” value in the assay on Cryptococcus neoformans [11] was found to be 250 µg/mL. For the same molecule, the “% Inhibition (DPPH)” value in assay [12] (Conc. 10 μg/mL) worked out at 36.53 ± 0.02 %; in assay [12] (Conc. 30 μg/mL) it was 43.03 ± 0.04%; in assay [12] (Conc. 50 μg/mL), 61.97 ± 0.08 %; in assay [12] (Conc. 70 μg/mL), 73.78 ± 0.07%. Besides, the “IC50 (DPPH radical scavenging)” value in assay [12] is 38 ± 1.4 µg/mL.

Regarding `Cc1cc(N=Nc2ccc([O][Cu][O]c3ccc(N=Nc4ccc(Br)c(C)c4)cc3C=Nc3nc(-c4ccc(Cl)cc4)cs3)c(C=Nc3nc(-c4ccc(Cl)cc4)cs3)c2)ccc1Br` [Compound 6e, Bis[4-{(4-bromo-3-methylphenyl)diazenyl}-2-{(4-(4-chlorophenyl)thiazol-2-ylimino)methyl}phenoxy] copper,], the “zone of inhibition, E. coli (res)” value with Escherichia coli (res) [2] was 14.83 ± 2.56 mm. Moreover, the “zone of inhibition, K. pneumoniae” value in assay [3] came to 15.83 ± 2.23 mm. Moreover, in assay [4], the “zone of inhibition, S. aureus (res)” value is 14.5 ± 1.52 mm. Also, in [5], the “zone of inhibition, C. albicans” value was found to be 11.17 ± 6.21 mm. Besides, the “zone of inhibition, C. neoformans” value in the assay with Cryptococcus neoformans [6] was 10.5 ± 1.52 mm. Moreover, the “Minimum inhibitory concentration (MIC), E. coli (res)” value with Escherichia coli (res) [7] was 62.5 µg/mL. In addition, the “Minimum inhibitory concentration (MIC), K. pneumoniae” value in [8] was determined as 31.25 µg/mL. For the same molecule, in assay [9], the “Minimum inhibitory concentration (MIC), S. aureus (res)” value came out at 62.5 µg/mL. Moreover, the “Minimum inhibitory concentration (MIC), C. albicans” value in [10] was found to be 250 µg/mL. For the same molecule, the “Minimum inhibitory concentration (MIC), C. neoformans” value in the assay on Cryptococcus neoformans [11] was determined as 250 µg/mL. The “% Inhibition (DPPH)” value stood at 31.24 ± 0.06% in assay [12] (Conc. 10 μg/mL), 41.31 ± 0.02% in [12] (Conc. 30 μg/mL), 51.77 ± 0.08% in [12] (Conc. 50 μg/mL) and 79.89 ± 0.04% in [12] (Conc. 70 μg/mL). Further, in assay [12], the “IC50 (DPPH radical scavenging)” value was found to be 46 ± 0.98 µg/mL.

As to “Bis[{4-((4-bromo-3-methylphenyl)diazenyl)-2-((4-phenylthiazol-2-limino)methyl)phenoxy}] cobalt [Compound 6a]”, the “zone of inhibition, E. coli (res)” value with Escherichia coli (res) [2] was 16.67 ± 2.34 mm and 16.67 ± 2.34^∗ mm. For the same molecule, in assay [3], the “zone of inhibition, K. pneumoniae” value was 16.17 ± 1.94 mm and 16.17 ± 1.94^∗ mm. Also, in assay [4], the “zone of inhibition, S. aureus (res)” value was 20.83 ± 1.84 mm and 20.83 ± 1.84^∗ mm. For the same molecule, the “zone of inhibition, C. albicans” value in [5] was 12.83 ± 2.23 mm. Also, the “zone of inhibition, C. neoformans” value in the assay on Cryptococcus neoformans [6] was 13.67 ± 2.94 mm. In addition, the “Minimum inhibitory concentration (MIC), E. coli (res)” value with Escherichia coli (res) [7] is 31.25 µg/mL. In addition, in [8], the “Minimum inhibitory concentration (MIC), K. pneumoniae” value was found to be 31.25 µg/mL. Further, the “Minimum inhibitory concentration (MIC), S. aureus (res)” value in assay [9] was found to be 31.25 µg/mL. Also, in assay [10], the “Minimum inhibitory concentration (MIC), C. albicans” value was determined as 31.25 µg/mL. Further, the “Minimum inhibitory concentration (MIC), C. neoformans” value in the assay on Cryptococcus neoformans [11] turned out to be 125 µg/mL. In addition, the “% Inhibition (DPPH)” value amounted to 29.72 ± 0.07% in assay [12] (Conc. 10 μg/mL), 43.32 ± 0.11% in assay [12] (Conc. 30 μg/mL), 63.44 ± 0.07 % in assay [12] (Conc. 50 μg/mL) and 83.02 ± 0.06% in [12] (Conc. 70 μg/mL). In addition, in assay [12], the “IC50 (DPPH radical scavenging)” value was 36 ± 0.56 µg/mL.
